Each structure is given as a SMILES string. Values after ≈ are worked out from the molar mass of the structure shown. Where only a bound is given, the exact number is not on record here.

Holding throughout (assay type): functional
Test [1] relates to Staphylococcus aureus. The test is described as follows: Antibacterial activity against Staphylococcus aureus SG 511 after 24 hrs by micro-broth dilution method. The settings on record: SG 511, 24 h. The gist of the method: (§1)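 Microbroth dilution per NCCLS guidelines. Bacteria grown overnight at 37 °C in Mueller–Hinton broth. Compound solution serially diluted twofold in MHB, then wells inoculated to a final 5×10⁵ CFU/mL. Incubated 24 h at 37 °C. MIC (µg/mL) read on an automatic plate reader as the lowest dilution allowing no visible growth.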
For orientation: In broth dilution the organism is exposed to a series of concentrations in liquid medium.

The test system of test [2] is Staphylococcus aureus. The test is described as follows: Antibacterial activity against methicillin-resistant Staphylococcus aureus 994/93 after 24 hrs by micro-broth dilution method. The gist of the method: (§2)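 Broth microdilution per NCCLS in Mueller–Hinton broth. Overnight cultures grown at 37 °C. Compound serially diluted twofold, then wells inoculated to a final 5×10⁵ CFU/mL. Plates held at 37 °C for 24 h. MIC (µg/mL) read on an automatic plate reader as the lowest dilution with no visible growth.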

Test [3] deals with Staphylococcus aureus. Nature of the test: Antibacterial activity against methicillin-resistant Staphylococcus aureus 134/94 after 24 hrs by microbroth dilution method. The gist of the method: as §2
Test [4] has as its system Micrococcus luteus. The test is described as follows: Antibacterial activity against Micrococcus luteus ATCC 10240 after 24 hrs by microbroth dilution method. The settings on record: ATCC 10240, 24 h. An outline of the steps:
as §1

The subject of test [5] is Enterococcus faecalis. The test is described as follows: Antibacterial activity against Enterococcus faecalis 1528 after 24 hrs by micro-broth dilution method. An outline of the steps:
as §1

Test [6] deals with Mycolicibacterium smegmatis. Nature of the test: Antimicrobial activity against Mycobacterium smegmatis SG 987 after 24 hrs by micro-broth dilution method. The gist of the method:
as §1

Test [7] concerns Mycolicibacterium aurum. Nature of the test: Antimicrobial activity against Mycobacterium aurum SB 66 after 24 hrs by micro-broth dilution method. An outline of the steps: as §1
The test system of test [8] is Mycolicibacterium vaccae. Nature of the test: Antimicrobial activity against Mycobacterium vaccae 10670 after 24 hrs by micro-broth dilution method. An outline of the steps:
as §1

The test system of test [9] is Mycolicibacterium fortuitum. Nature of the test: Antimicrobial activity against Mycobacterium fortuitum Borstel after 24 hrs by microbroth dilution method. An outline of the steps:
as §1

The subject of test [10] is Mycobacterium tuberculosis. Nature of the test: Antimicrobial activity against Mycobacterium tuberculosis My 331/88 after 14 days. The settings on record: 336 h.
Test [11] has as its system Mycobacterium tuberculosis. The test is described as follows: Antimicrobial activity against Mycobacterium tuberculosis My 331/88 after 21 days. The settings on record: 504 h.
Test [12] deals with Mycobacterium avium. Nature of the test: Antimicrobial activity against Mycobacterium avium My 330/88 after 14 days. The settings on record: 336 h.
Test [13] concerns Mycobacterium avium. Nature of the test: Antimicrobial activity against Mycobacterium avium My 330/88 after 21 days. The note with it: 504 h.
Test [14] concerns Mycobacterium kansasii. The test is described as follows: Antimicrobial activity against Mycobacterium kansasii My 235/80 after 7 days. The note with it: 168 h. An outline of the steps: (§3)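 Run in Šula semisynthetic liquid medium containing bovine serum. Compounds added as DMSO solutions at final concentrations of […]. Each strain was also inoculated onto Löwenstein–Jensen medium to control inoculum sterility and growth.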

Test [15] concerns Mycobacterium kansasii. The test is described as follows: Antimicrobial activity against Mycobacterium kansasii My 235/80 after 14 days. The settings on record: 336 h. The gist of the method:
as §3

Test [16] relates to Mycobacterium kansasii. The test is described as follows: Antimicrobial activity against Mycobacterium kansasii My 235/80 after 21 days. The note with it: 504 h. An outline of the steps: as §3
The test system of test [17] is Mycobacterium kansasii. Nature of the test: Antimicrobial activity against Mycobacterium kansasii My 6509/96 after 7 days. The settings on record: 168 h. The gist of the method:
as §3

The test system of test [18] is Mycobacterium kansasii. Nature of the test: Antimicrobial activity against Mycobacterium kansasii My 6509/96 after 14 days. The note with it: 336 h. An outline of the steps:
as §3

Test [19] relates to Mycobacterium kansasii. The test is described as follows: Antimicrobial activity against Mycobacterium kansasii My 6509/96 after 21 days. The settings on record: 504 h. An outline of the steps: as §3
Test [20] has as its system L929. The test is described as follows: Antiproliferative activity against mouse L929 cells after 72 hrs. The note with it: L929, 72 h. The gist of the method:
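About 10,000 adherent cells per well in RPMI 1640 with 10% heat-inactivated FBS and penicillin/streptomycin, without HEPES. Exposed to 10 concentrations for 72 h at 37 °C in humidified 5% CO₂. Monolayers fixed with glutaraldehyde, stained 15 min with 0.05% methylene blue, and eluted with 0.33 N HCl; OD read at 630 nm. GI50 derived from dose–response curves relative to control.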

Test [21] concerns K562. The test is described as follows: Antiproliferative activity against human K562 cells after 72 hrs. The note with it: K562, 72 h. An outline of the steps: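 About 10,000 suspension cells per well in RPMI 1640 with 10% heat-inactivated FBS and penicillin/streptomycin, without HEPES. Exposed to 10 concentrations for 72 h at 37 °C in humidified 5% CO₂. Wells diluted 1:50 in CASYTON and counted electronically, each result the mean of three successive counts. GI50 is where the concentration–response curve crosses 50% of control cell count.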

The subject of test [22] is HeLa. Nature of the test: Cytotoxicity against human HeLa cells after 72 hrs. The note with it: for CC50: Homo sapiens, HeLa, 72 h. An outline of the steps: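 About 10,000 cells per well in RPMI 1640 were preincubated 48 h without compound. The 10 test concentrations were then applied onto the monolayers and incubated 72 h at 37 °C in humidified 5% CO₂. Monolayers fixed with glutaraldehyde, stained with 0.05% methylene blue, and eluted with 0.33 N HCl; optical density measured at 630 nm.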

Broadly, the MIC is the lowest concentration that inhibits growth of the organism. What is called GI50 is the concentration giving 50% growth inhibition. The term CC50 denotes the concentration at which the toxic effect on the cells reaches its halfway point. A low value points to harm at low concentration. For `Clc1ccc(CSc2ccncc2)cc1`, the MIC in test [1] is 50 µg/mL (≈ 212 µM); in test [2], 100 µg/mL (≈ 424 µM); in test [3] it was over 100 µg/mL; in [4] it was 50 µg/mL (≈ 212 µM); in test [5], 100 µg/mL (≈ 424 µM); in test [6], 25 µg/mL (≈ 106 µM). Further, the MIC in [7] is 12.5 µg/mL (≈ 53 µM); in test [8] it was 25 µg/mL (≈ 106 µM); in test [9], 12.5 µg/mL (≈ 53 µM); in test [10], 32 µM (≈ 7.54 µg/mL); in test [11], 62.5 µM (≈ 14.7 µg/mL); in test [12], 62.5 µM (≈ 14.7 µg/mL). Moreover, the MIC in [13] is 62.5 µM (≈ 14.7 µg/mL); in test [14] it was 32 µM (≈ 7.54 µg/mL); in test [15] it was 62.5 µM (≈ 14.7 µg/mL); in test [16], 62.5 µM (≈ 14.7 µg/mL); in [17], 32 µM (≈ 7.54 µg/mL); in [18], 62.5 µM (≈ 14.7 µg/mL). This compound yielded an MIC in test [19] of 62.5 µM (≈ 14.7 µg/mL). In addition, the GI50 in test [20] was 21.2 µg/mL (≈ 89.9 µM); in [21], 19.8 µg/mL (≈ 84 µM). The compound further had a CC10 in test [22] of 8.6 µg/mL (≈ 36.5 µM). In addition, the CC50 in [22] came to 16.3 µg/mL (≈ 69.1 µM).

For `Cc1ccc(CSc2ccncc2)cc1`, the MIC in test [1] is 50 µg/mL (≈ 232 µM); in test [2], 100 µg/mL (≈ 464 µM); in [3], 100 µg/mL (≈ 464 µM); in test [4], 100 µg/mL (≈ 464 µM); in [5], 100 µg/mL (≈ 464 µM); in test [6], 50 µg/mL (≈ 232 µM). Also, the MIC in [7] was found to be 25 µg/mL (≈ 116 µM); in test [8] it was 25 µg/mL (≈ 116 µM); in test [9] it was 12.5 µg/mL (≈ 58.1 µM); in [10], 62.5 µM (≈ 13.5 µg/mL); in test [11], 62.5 µM (≈ 13.5 µg/mL); in test [12], 62.5 µM (≈ 13.5 µg/mL). For the same compound, the MIC turned out to be 125 µM (≈ 26.9 µg/mL) in [13]; 32 µM (≈ 6.89 µg/mL) in test [14]; 62.5 µM (≈ 13.5 µg/mL) in test [15]; 125 µM (≈ 26.9 µg/mL) in test [16]; 32 µM (≈ 6.89 µg/mL) in test [17]; 62.5 µM (≈ 13.5 µg/mL) in test [18]. In addition, the MIC in test [19] was 125 µM (≈ 26.9 µg/mL). In addition, the GI50 was found to be 24.3 µg/mL (≈ 113 µM) in [20] and 37.5 µg/mL (≈ 174 µM) in test [21]. The compound further registered a CC10 in test [22] of 13.3 µg/mL (≈ 61.8 µM). In addition, the CC50 in test [22] is 21.4 µg/mL (≈ 99.4 µM).

On to `O=C(O)c1cn(C2CC2)c2cc(N3CCNCC3)c(F)cc2c1=O` [CIPROFLOXACIN], for which the MIC in test [1] is 0.2 µg/mL (≈ 0.604 µM); in test [2], over 100 µg/mL; in test [4], 12.5 µg/mL (≈ 37.7 µM); in test [5], 0.8 µg/mL (≈ 2.41 µM); in [6] it was 0.78 µg/mL (≈ 2.35 µM); in [7] it was 0.1 µg/mL (≈ 0.302 µM). Also, the values for the MIC in test [8] and in [9] were 0.78 µg/mL (≈ 2.35 µM) and 0.4 µg/mL (≈ 1.21 µM), respectively.

For the origin of these results see ChEMBL document CHEMBL1143019, “Hybrid molecules of estrone: new compounds with potential antibacterial, antifungal, and antiproliferative activities” (2007).
